Measurements: ChEMBL document CHEMBL4613292, “5,6-Dihydroxypyrimidine Scaffold to Target HIV-1 Nucleocapsid Protein” (ACS Med Chem Lett, 2020)
The source made the active and inactive calls. The calls are words filed in the database; no cut-off is given here.

How the values were obtained:
[1] = (§1) Inhibition of HIV1 Nucleocapsid protein (11 to 55 residues) assessed as reduction in NC-induced cTAR DNA destabilization by measuring intrinsic fluorescence using Alexa488-5'-cTAR-3'-Dabcyl oligonucleotide as substrate at 20 degree C incubated for 15 mins by fluorescence assay; set-up: species or system Human immunodeficiency virus 1; settings: read-out: IC50
In short: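 Fluorescence NC-inhibition assay following destabilisation of cTAR DNA, the complement of the HIV-1 transactivation response element, dual-labelled with Alexa488 dye and Dabcyl quencher. NC protein at 1 μM, so the lowest measurable IC50 is 0.5 μM.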

[2] = tested on: Human immunodeficiency virus 1; experiment: (§2) Antiviral activity against wild-type HIV1 NL4-3 infected in human TZM-bl cells infected with supernatants from virus-infected human MT2 cells treated with compound for 48 to 72 hrs assessed as reduction in viral replication after 2 days by bright Glo-luciferase reporter gene assay based BiCycle assay; format: functional, organism-based; settings: Human immunodeficiency virus 1, NL4-3, TZM
In short: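 Two-round cell assay over the full replication cycle: MT-2 T cells are infected with wild-type reference strain NL4-3 in the first round, and reporter TZM-bl cells are infected in the second round. Values are given as mean ± deviation.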

[3] = Cytotoxicity against human HeLa cells assessed as reduction in cell viability; format: cell-based
[4] = as §2, with “Selectivity index, ratio of CC50 for human HeLa cells assessed as reduction in cell viability to EC50 for” for “Antiviral activity against”; format: toxicity; settings: read-out: Ratio CC50/EC50
In short: (§3)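 Selectivity index is CC50 from the respective cytotoxicity assay (HeLa or PBMC) divided by EC50 from the two-round MT-2/TZM-bl NL4-3 assay.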

[5] = Cytotoxicity against phytohemagglutinin and interleukin-2-stimulated human PBMC cells assessed as reduction in cell viability measured after 7 days by MTS assay; format: cell-based
[6] = as §2, with “Selectivity index, ratio of CC50 for human PBMC cells stimulated with phytohemagglutinin and interleukin-2 assessed as reduction in cell viability measured after 7 days by MTS assay to EC50 for” for “Antiviral activity against”; format: toxicity; settings: read-out: Ratio CC50/EC50; in short: as §3
[7] = tested on: Human immunodeficiency virus 1; experiment: Antiviral activity against PI-resistant HIV1 11808; format: functional, organism-based; settings: Human immunodeficiency virus 1, 11808
[8] = tested on: Human immunodeficiency virus 1; experiment: Antiviral activity against NRTI-resistant HIV1 7401; format: functional, organism-based; settings: Human immunodeficiency virus 1, 7401
[9] = tested on: Human immunodeficiency virus 1; experiment: Antiviral activity against NNRTI-resistant HIV1 12231; format: functional, organism-based; settings: Human immunodeficiency virus 1, 12231
[10] = tested on: Human immunodeficiency virus 1; experiment: Antiviral activity against INI-resistant HIV1 11845; format: functional, organism-based; settings: Human immunodeficiency virus 1, 11845
[11] = tested on: Human immunodeficiency virus 1; experiment: as §1, with “Ratio” for “Inhibition”, “of IC50 for PI-resistant HIV1 11808 Nucleocapsid protein (11 to 55 residues) using Alexa488-5'-cTAR-3'-Dabcyl oligonucleotide as substrate to IC50 for” for “of”
[12] = tested on: Human immunodeficiency virus 1; experiment: as §1, with “Ratio” for “Inhibition”, “of IC50 for NRTI-resistant HIV1 7401 Nucleocapsid protein (11 to 55 residues) using Alexa488-5'-cTAR-3'-Dabcyl oligonucleotide as substrate to IC50 for” for “of”
[13] = tested on: Human immunodeficiency virus 1; experiment: as §1, with “Ratio” for “Inhibition”, “of IC50 for NNRTI-resistant HIV1 12231 Nucleocapsid protein (11 to 55 residues) using Alexa488-5'-cTAR-3'-Dabcyl oligonucleotide as substrate to IC50 for” for “of”
[14] = tested on: Human immunodeficiency virus 1; experiment: as §1, with “Ratio” for “Inhibition”, “of IC50 for INI-resistant HIV1 11845 Nucleocapsid protein (11 to 55 residues) using Alexa488-5'-cTAR-3'-Dabcyl oligonucleotide as substrate to IC50 for” for “of”
[15] = Half life in mouse plasma at 3 uM by LC-MS/MS analysis; format: ADME, cell-free
[16] = Half life in human plasma at 3 uM by LC-MS/MS analysis; format: ADME, cell-free
[17] = Half life in mouse hepatocytes at 3 uM by LC-MS/MS analysis; format: ADME, cell-based, Hepatocyte
[18] = Half life in human hepatocytes at 3 uM by LC-MS/MS analysis; format: ADME, cell-based, Hepatocyte
[19] = biological target: Voltage-gated inwardly rectifying potassium channel KCNH2 (Homo sapiens, UniProt Q12809); experiment: Displacement of Tracer Red from human ERG measured after 4 hrs by fluorescence polarization assay
Voltage-gated inwardly rectifying potassium channel KCNH2, sequence (Q12809 whole entry): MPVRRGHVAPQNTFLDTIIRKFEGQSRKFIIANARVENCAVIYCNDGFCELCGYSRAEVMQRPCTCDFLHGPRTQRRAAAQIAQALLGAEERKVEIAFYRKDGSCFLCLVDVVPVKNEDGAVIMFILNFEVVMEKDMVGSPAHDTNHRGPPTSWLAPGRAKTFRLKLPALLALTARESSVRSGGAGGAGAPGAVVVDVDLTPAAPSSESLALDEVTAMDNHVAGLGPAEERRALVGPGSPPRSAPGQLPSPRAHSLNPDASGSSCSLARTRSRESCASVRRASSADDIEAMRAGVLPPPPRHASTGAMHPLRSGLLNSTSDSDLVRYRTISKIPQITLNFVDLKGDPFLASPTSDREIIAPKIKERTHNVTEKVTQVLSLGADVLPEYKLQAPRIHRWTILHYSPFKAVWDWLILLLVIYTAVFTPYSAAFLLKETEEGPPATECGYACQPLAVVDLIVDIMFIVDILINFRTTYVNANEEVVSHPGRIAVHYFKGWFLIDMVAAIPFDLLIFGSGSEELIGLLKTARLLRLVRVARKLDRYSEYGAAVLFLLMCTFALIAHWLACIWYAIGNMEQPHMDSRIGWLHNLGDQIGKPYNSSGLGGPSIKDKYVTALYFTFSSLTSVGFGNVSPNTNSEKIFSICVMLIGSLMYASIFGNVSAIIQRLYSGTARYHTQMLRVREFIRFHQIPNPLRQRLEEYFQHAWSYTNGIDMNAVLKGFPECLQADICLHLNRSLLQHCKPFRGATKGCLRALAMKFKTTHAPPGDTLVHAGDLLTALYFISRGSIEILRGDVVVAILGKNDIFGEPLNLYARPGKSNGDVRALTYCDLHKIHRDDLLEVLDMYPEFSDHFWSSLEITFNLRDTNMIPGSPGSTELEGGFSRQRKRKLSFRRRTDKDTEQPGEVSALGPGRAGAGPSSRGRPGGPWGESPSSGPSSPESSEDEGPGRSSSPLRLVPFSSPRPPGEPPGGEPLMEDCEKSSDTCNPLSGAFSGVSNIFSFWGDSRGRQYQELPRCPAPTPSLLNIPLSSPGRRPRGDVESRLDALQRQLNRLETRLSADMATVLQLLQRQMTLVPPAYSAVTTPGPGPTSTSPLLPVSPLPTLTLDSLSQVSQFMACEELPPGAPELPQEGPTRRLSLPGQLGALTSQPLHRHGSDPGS

Cytochrome P450 1A2 = biological target: T1, Cytochrome P450 1A2 (Homo sapiens, UniProt P05177); experiment: Inhibition of human microsomal CYP1A2 expressed in baculovirus infected insect cells using luciferin-1A2 as substrate preincubated with enzyme-substrate mixture for 30 mins followed by further incubation with NADPH for 30 mins by CYP450 luciferase Glo assay; format: ADME
T1 sequence (P05177 whole entry): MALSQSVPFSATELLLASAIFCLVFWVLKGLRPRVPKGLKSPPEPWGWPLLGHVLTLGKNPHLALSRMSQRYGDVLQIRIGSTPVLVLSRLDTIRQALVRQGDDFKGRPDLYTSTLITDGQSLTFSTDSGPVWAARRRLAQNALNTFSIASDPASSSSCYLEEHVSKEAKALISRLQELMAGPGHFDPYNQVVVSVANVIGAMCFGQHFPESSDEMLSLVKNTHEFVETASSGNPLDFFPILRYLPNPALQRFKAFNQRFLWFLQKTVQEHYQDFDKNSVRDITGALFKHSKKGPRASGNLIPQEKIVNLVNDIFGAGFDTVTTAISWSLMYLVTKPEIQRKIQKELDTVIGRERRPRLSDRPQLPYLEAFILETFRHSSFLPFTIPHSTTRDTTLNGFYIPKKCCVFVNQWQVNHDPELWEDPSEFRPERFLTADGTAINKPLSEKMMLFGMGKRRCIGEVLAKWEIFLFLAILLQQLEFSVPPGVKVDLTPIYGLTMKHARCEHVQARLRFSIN

Cytochrome P450 2D6 = Cytochrome P450 2D6 (Homo sapiens, UniProt P10635); experiment: Inhibition of human microsomal CYP2D6 expressed in baculovirus infected insect cells using luciferin-ME as substrate preincubated with enzyme/substrate mixture for 30 mins followed by further incubation with NADPH for 30 mins by CYP450 luciferase Glo assay; format: ADME
Cytochrome P450 2D6, sequence (P10635 whole entry): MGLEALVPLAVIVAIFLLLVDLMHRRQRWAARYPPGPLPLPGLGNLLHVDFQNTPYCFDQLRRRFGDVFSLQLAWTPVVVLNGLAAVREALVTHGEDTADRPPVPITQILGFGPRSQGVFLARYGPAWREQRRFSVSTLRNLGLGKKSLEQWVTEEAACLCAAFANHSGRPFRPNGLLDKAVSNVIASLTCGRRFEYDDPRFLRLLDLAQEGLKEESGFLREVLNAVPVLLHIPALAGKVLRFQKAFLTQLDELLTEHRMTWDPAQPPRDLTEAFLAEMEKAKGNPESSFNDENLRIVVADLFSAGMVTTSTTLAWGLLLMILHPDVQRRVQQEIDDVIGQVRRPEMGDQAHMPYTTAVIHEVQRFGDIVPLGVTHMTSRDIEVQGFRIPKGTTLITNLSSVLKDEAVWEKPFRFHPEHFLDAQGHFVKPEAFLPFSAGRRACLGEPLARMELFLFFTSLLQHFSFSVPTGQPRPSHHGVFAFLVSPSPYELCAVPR

Cytochrome P450 3A4 = Cytochrome P450 3A4 (Homo sapiens, UniProt P08684); experiment: Inhibition of human microsomal CYP3A4 expressed in baculovirus infected insect cells using luciferin-IPA as substrate preincubated with enzyme/substrate mixture for 30 mins followed by further incubation with NADPH for 30 mins by CYP450 luciferase Glo assay; format: ADME
Cytochrome P450 3A4, sequence (P08684 whole entry): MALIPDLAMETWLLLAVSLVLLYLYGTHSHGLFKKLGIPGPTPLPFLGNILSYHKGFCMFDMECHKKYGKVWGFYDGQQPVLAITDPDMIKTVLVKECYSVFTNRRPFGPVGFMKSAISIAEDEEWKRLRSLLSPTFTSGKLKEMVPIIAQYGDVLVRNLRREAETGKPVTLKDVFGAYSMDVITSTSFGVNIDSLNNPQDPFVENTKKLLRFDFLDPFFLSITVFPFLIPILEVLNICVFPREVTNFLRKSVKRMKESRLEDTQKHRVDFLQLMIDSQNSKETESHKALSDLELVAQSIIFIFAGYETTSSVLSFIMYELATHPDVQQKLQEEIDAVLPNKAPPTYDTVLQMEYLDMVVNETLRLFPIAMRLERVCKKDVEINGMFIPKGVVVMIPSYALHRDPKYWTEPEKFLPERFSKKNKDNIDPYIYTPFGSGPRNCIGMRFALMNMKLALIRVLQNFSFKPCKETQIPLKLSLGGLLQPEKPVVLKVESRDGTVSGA

[20] = Half life in C57BL/6 mouse at 2 mg/kg, iv or 5 mg/kg, po administered as single dose measured up to 24 hrs by LC-MS/MS analysis; format: ADME, organism-based; settings: in vivo
[21] = Volume of distribution at steady state in C57BL/6 mouse at 2 mg/kg, iv or 5 mg/kg, po administered as single dose measured up to 24 hrs by LC-MS/MS analysis; format: ADME, organism-based; settings: in vivo, read-out: Vdss
[22] = Clearance in C57BL/6 mouse at 2 mg/kg, iv or 5 mg/kg, po administered as single dose measured up to 24 hrs by LC-MS/MS analysis; format: ADME, organism-based; settings: in vivo
[23] = Oral bioavailability in C57BL/6 mouse at 5 mg/kg administered as single dose measured up to 24 hrs by LC-MS/MS analysis; format: ADME, organism-based; settings: in vivo
In short: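 C57BL/6 mice were dosed 5 mg/kg orally, with a 2 mg/kg iv reference arm. Plasma was sampled at eight time points up to 24 h.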

[24] = biological target: Human immunodeficiency virus type 1 integrase (Human immunodeficiency virus 1) (UniProt Q7ZJM1); experiment: Inhibition of wild type recombinant HIV1 His6-tagged integrase expressed in Escherichia coli BL21 using 18 nucleotide 3'-biotin labeled DNA acceptor as substrate upto 10 uM preincubated for 1 hr followed by substrate addition and further incubated for 90 mins in presence of recombinant LEDGF/p75 by HTRF assay
Human immunodeficiency virus type 1 integrase (Human immunodeficiency virus 1), sequence (Q7ZJM1 as listed by the source): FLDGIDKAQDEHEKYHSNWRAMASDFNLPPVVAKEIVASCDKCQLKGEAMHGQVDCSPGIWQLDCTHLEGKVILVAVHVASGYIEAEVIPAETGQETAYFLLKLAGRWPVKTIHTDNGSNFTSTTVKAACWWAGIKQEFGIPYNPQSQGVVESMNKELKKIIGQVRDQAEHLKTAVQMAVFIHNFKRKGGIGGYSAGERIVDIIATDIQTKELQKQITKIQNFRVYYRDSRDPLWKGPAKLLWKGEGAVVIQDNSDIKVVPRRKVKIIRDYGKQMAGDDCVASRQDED

For COc1ccnc(-c2nc(O)c(O)c(C(=O)N[C@H](C)C3CCCCC3)n2)c1, the IC50 [1] was 22000 nM, the EC50 [2] was 40 nM and the CC50 [3] was 3000 nM. It also gave a selectivity ratio [4] of 75, a CC50 at 168 h [5] of 2700 nM and a selectivity ratio at 7 days [6] of 75. The EC50 [7] was 56 nM, the EC50 [8] was 31 nM and the EC50 [9] was 110 nM. It also gave an EC50 [10] of 90 nM, a Ratio IC50 [11] of 1.4 and a Ratio IC50 [12] of 0.8. For the same compound, the Ratio IC50 [13] was 2.8, the Ratio IC50 [14] was 2.3 and the half-life at 3 µM [15] was > 24 h. For the same compound, the half-life at 3 µM [16] was > 6 h, the half-life at 3 µM [17] was 1.9 h and the half-life at 3 µM [18] was > 4 h. The IC50 [19] was > 30000 nM, the IC50 (Cytochrome P450 1A2) was > 30000 nM and the IC50 (Cytochrome P450 2D6) was > 30000 nM. The IC50 (Cytochrome P450 3A4) was > 30000 nM, the half-life [20] was 1.4 h and the Vd [21] was 0.8 L/kg. The clearance [22] was 33.1 mL/min/kg, the bioavailability [23] was 25% and the inhibition [24] was “inactive”.
